Read-outs that look alike come from different tables or passages of the source.

Here are results for four compounds from article PMC4314522 (Molecular Metabolism, 2014).

Series [1] has as its system mouse colonic crypt cultures GPR40 (−/−). Kind of series: Total GLP-1 release from primary colonic crypt cultures, Gpr40 KO mice. It counts as cell-based. To be noted: 1 μM ligand, 2 h, relative to basal (vehicle). In a few lines:
(§1)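 Colonic crypts from male C57BL/6 littermates were collagenase-digested and seeded on Matrigel. […] Next day, cells were exposed to ligands for 2 h at 37 °C, in triplicate, in standard solution with 0.1% fatty-acid-free BSA and 10 mM glucose. Synthetic ligands were in DMSO; ALA was BSA-complexed at 6:1 molar. Total GLP-1 was measured by electrochemiluminescent immunoassay, expressed as fold over vehicle basal.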

Series [2] deals with T1, human GPR40 (Homo sapiens, UniProt O14842). It counts as binding.
T1 sequence (O14842 whole entry): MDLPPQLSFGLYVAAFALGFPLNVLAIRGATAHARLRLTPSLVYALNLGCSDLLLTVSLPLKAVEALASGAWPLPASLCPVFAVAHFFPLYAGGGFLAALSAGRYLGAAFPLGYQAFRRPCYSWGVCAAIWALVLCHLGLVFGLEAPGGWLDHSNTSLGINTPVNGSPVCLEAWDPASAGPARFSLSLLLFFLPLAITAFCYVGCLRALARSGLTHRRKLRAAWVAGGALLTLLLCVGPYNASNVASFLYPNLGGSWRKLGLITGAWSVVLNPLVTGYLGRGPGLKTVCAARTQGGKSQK
Another series relates to plasma GIP. In words: Plasma GIP after oral gavage in fasted mice. It counts as in vivo, mouse. To be noted: 30 mg/kg oral, 30 min, overnight fasted mice.
The nature of another series: PK experiments. To be noted: mouse, in vivo, po, 30 mg/kg.
Series [3] deals with T1, human GPR40. It counts as binding. The source holds these as a separate data set.
Series [4] has as its system mouse colonic crypt cultures (WT). In words: Total GLP-1 release from primary colonic crypt cultures, WT mice. It counts as cell-based. The settings on record: 1 μM ligand, 2 h, relative to basal (vehicle). In short, it runs like this: as §1
Series [5] has as its target T1, human GPR40. In words: IP turnover assay in transiently transfected COS-7 cells. To be noted: for Emax: COS-7, read-out: IP3 (in vitro) Emax. The format is cell-based.
For the next series, the system named is plasma GLP-1. Kind of series: Plasma total GLP-1 after oral gavage in fasted mice. The settings on record: 30 mg/kg oral, 30 min, overnight fasted mice; vehicle about 5 pmol/L. It counts as in vivo, mouse.
In series [6] the target is T1, human GPR40. In words: cAMP accumulation assay in transiently transfected COS-7 cells. It counts as cell-based. To be noted: for Stimulation of cAMP accumulation (in words): COS-7 transfected with GPR40.
The conditions of series [7]: phase-II studies, cited from earlier work.

For the compound `COc1ccc(F)c(-c2ccc(COc3cccc([C@@H](CC(=O)O)C4CC4)c3)cc2C2=CCCC2(C)C)c1` [AM-1638], in series [1], the “tGLP-1 (ex vivo) release, GPR40 (−/−)” value is recorded as 1.1 ± 0.07 fold change. Besides, on human GPR40 [2], the “Binding (in vitro) [3H]AM-1638: positive or negative competitive binding” value was “(pos)” and half-maximal inhibition (IC50) required 0.029 µM. In the series on plasma GIP (vehicle 53 pmol/L), the “Plasma GIP, median of all experiments” value worked out at 383 pmol/L. The highest level in “PK experiments” (Cmax) was 11 µM. At human GPR40 [3], the “Binding (in vitro) [3H]L358: positive or negative competitive binding” value is “(neg)” and the IC50 amounted to 0.026 µM. Also, the “tGLP-1 (ex vivo) release, WT” value in series [4] came out at 3.0 ± 0.54 fold change. Further, at human GPR40 [5], the 50% effective concentration (EC50) is 0.0251 µM and the maximum response (Emax) is 170 ± 14%. In addition, the “Plasma GLP-1, median of all experiments” value with plasma GLP-1 is on record as 29 pmol/L. In addition, the “Stimulation of cAMP accumulation (in words)” value (“Stimulation” for short) on human GPR40 [6] was “stimulated cAMP accumulation robustly”. At human GPR40 [6] (cAMP EC50 versus IP EC50), the “cAMP potency, fold lower than the potency for IP-accumulation” value came out at 7 fold.
`CC(C)c1noc(C2CCN(c3ncnc(Nc4ccc(S(C)(=O)=O)cc4F)c3[N+](=O)[O-])CC2)n1` [AR231453]: the “tGLP-1 (ex vivo) release, WT” value in series [4] is on record as 4.7 ± 0.3 fold change.
On to `CC/C=C\C/C=C\C/C=C\C/C=C\C/C=C\C/C=C\CCC(=O)O` [DHA, docosahexaenoic acid], for which, at human GPR40 [5], the response was half-maximal at 12 µM (EC50) and the Emax was 56 ± 6%. Further, on human GPR40 [6], the EC50 was above 1000 µM and the “Stimulation” value is on record as “not able to stimulate cAMP accumulation meaningfully”.
`Cc1cc(OCCCS(C)(=O)=O)cc(C)c1-c1cccc(COc2ccc3c(c2)OC[C@H]3CC(=O)O)c1` [TAK-875, fasiglifam]: the “tGLP-1 (ex vivo) release, GPR40 (−/−)” value in [1] is recorded as 1.1 ± 0.12 fold change. Further, the “Binding (in vitro) [3H]AM-1638: positive or negative competitive binding” value on human GPR40 [2] is on record as “(neg)”. Also, in the series with plasma GIP, the “Significance of plasma GIP increase (in words)” value was “only increased plasma GIP significantly in one of the three experiments”. The compound also displayed a Cmax in the series “PK experiments” of 2 µM. The “Binding (in vitro) [3H]L358: positive or negative competitive binding” value at human GPR40 [3] was “(pos)”. Moreover, in [7] (without signs of hypoglycemia), the “Effect on HbA1c” value is “decreased HbA1c as efficiently as sulfonylurea”. For the same compound, in series [7], the “Effect on plasma GLP-1” value is “no effect”. In addition, the “tGLP-1 (ex vivo) release, WT” value in series [4] is on record as 1.5 ± 0.08 fold change. For the same compound, on human GPR40 [5], the Emax came out at 98 ± 4%. Further, the “Plasma GLP-1, median of all experiments” value in the series on plasma GLP-1 is given as 10.8 pmol/L. In addition, the “Stimulation” value at human GPR40 [6] is “no or very limited stimulation of cAMP production”.
